Source: ChEMBL document CHEMBL5712922, “Synergistic effects of type I PRMT and PARP inhibitors against non-small cell lung cancer cells” (Clin Epigenetics, 2021)
Structures can show the parent of a compound that is named as a salt. Active and inactive are the calls of the source. The rule behind the calls is not given here.

How the values were obtained:
A549 [1] = assay: Induction of DNA damage in human A549 cells assessed as increase in stained cells at 2 uM for 7 days by gamma-H2AX analysis (reference value: 3.9%); type: functional; details: time 7 day
Method in brief: (§1)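 A549 cells grown on coverslips under MTT treatment conditions (inhibitors replenished every 48 h) for 7 days with MS023 (0.2–2 µM) and/or BMN-673 (50 nM); fixed in 4% paraformaldehyde, Triton-permeabilized, stained with anti-γ-H2AX (1:1000, 16 h, 4 °C) and Alexa488 secondary, DAPI counterstain. ≥200 cells imaged; fraction with >5 foci reported; unpaired t tests.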

HCC4006 [2] = assay: Antiproliferative against human HCC4006 cells expressing MTAP clone 1 assessed as […] treated for 7 days with replenishment of medium for every 48 hrs by MTT assay (reference value: 0.24 uM); type: functional, cell-based
Method in brief: (§2)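 Parental, empty-vector (pLoc) or MTAP-re-expressing lentiviral clone cells (blasticidin 3 µg/ml selected) seeded day 0; MS023 (0.2–2 μM final) and/or BMN-673 (0.3–50 nM final) or DMSO added after 16 h, replenished with medium every 48 h. Day 7: MTT reagent 3 h at 37 °C, solvent, absorbance 590 nm; triplicates; percent death = 1 − (treated/DMSO).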

A549 [3] = assay: Induction of DNA damage in human A549 cells at 2 uM for 7 days by gamma-H2AX analysis; type: functional, cell-based; details: time 7.0 day; method in brief: as §1
SK-LU-1 [4] = assay: Antiproliferative against human SK-LU-1 cells expressing MTAP clone 2 assessed as […] treated for 7 days with replenishment of medium for every 48 hrs by MTT assay (reference value: 16.3 uM); type: functional, cell-based
SK-LU-1 [5] = assay: Antiproliferative against human SK-LU-1 cells expressing MTAP clone 1 assessed as […] treated for 7 days with replenishment of medium for every 48 hrs by MTT assay (reference value: 16.3 uM); type: functional, cell-based
A549 [6] = assay: Induction of DNA damage in human A549 cells assessed as increase in stained cells at 0.2 uM for 7 days by gamma-H2AX analysis (reference value: 3.9%); type: functional; details: time 7 day; method in brief: as §1
A549 [7] = assay: Antiproliferative against human A549 cells expressing MTAP clone 1 assessed as […] treated for 7 days with replenishment of medium for every 48 hrs by MTT assay (reference value: 4.4 uM); type: functional, cell-based; method in brief: as §2
A549 [8] = assay: Antiproliferative against human A549 cells assessed as reduction in cell viability at 16.5 uM for 24 hrs relative to control; type: functional
Method in brief: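 A549 cells exposed to MS023 for 24 h in dose–response; viability read by flow cytometry with Viacount dye reagent distinguishing viable, pre-apoptotic and dead cells.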

A549 [9] = assay: Antiproliferative against human A549 cells expressing MTAP clone 2 assessed as […] treated for 7 days with replenishment of medium for every 48 hrs by MTT assay (reference value: 4.4 uM); type: functional, cell-based
HCC4006 [10] = assay: Antiproliferative against human HCC4006 cells expressing MTAP clone 2 assessed as […] treated for 7 days with replenishment of medium for every 48 hrs by MTT assay (reference value: 0.24 uM); type: functional, cell-based; method in brief: as §2
A549 [11] = assay: Antiproliferative against human A549 cells assessed as viable cells pretreated with MS023 for 24 hrs followed by compound addition at 10 uM measured after for 24 hrs relative to control; details: A549, 24 h, read-out: Activity
A549 [12] = assay: Synergistic antiproliferative activity against human A549 cells pretreated with MS023 for 24 hrs followed by compound addition at 10 uM measured after for 24 hrs relative to control; type: functional
Method in brief: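 A549 seeded 20K/well; next day 16.5 μM MS023 or DMSO for 24 h, then 181 epigenetic library drugs at 10 μM for 24 h. Viability by Viacount flow cytometry after trypsinization; heat-killed well as total death control. Synergy Index = (monotherapy viability × MS023 viability effect)/combination viability; also synergy percentage (1 − 1/SI)×100.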

A549 [13] = assay: Antiproliferative against human A549 cells expressing MTAP clone 1 assessed as […] treated at 25 to 50 nM for 7 days in presence of MS023 with replenishment of medium for every 48 hrs by MTT assay relative to control; type: functional; set-up: scale not given: the % may be the effect or the level left; details: dose 25-50 nM, time 7 day
A549 [14] = assay: Antiproliferative against human A549 cells assessed as killed cells at 0.3 nM treated for 7 days in presence of MS023 with replenishment of medium for every 48 hrs by MTT assay relative to control; details: time 7 day
A549 [15] = assay: Antiproliferative against human A549 cells expressing MTAP clone 2 assessed as […] treated at 25 to 50 nM for 7 days in presence of MS023 with replenishment of medium for every 48 hrs by MTT assay relative to control; type: functional; set-up: scale not given: the % may be the effect or the level left; details: dose 25-50 nM, time 7 day
PEO4 [16] = assay: Antiproliferative activity against human PEO4 cells expressing BRCA2 mutant at 3.75 to 60 nM in presence of MS023; type: functional, cell-based; details: dose 3.75-60 nM
Method in brief: (§3)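 PEO1 and PEO4 ovarian cells seeded 3,000/well; treated one day after plating with MS023 and/or BMN-673 or DMSO vehicle, medium with inhibitors replenished every 48 h. Six days after first treatment, nuclei stained with Hoechst 33342 (10 µg/ml final, 30 min) and counted by plate imaging; counts normalized to DMSO wells. Combination effect expressed as Bliss score.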

PEO1 [17] = assay: Antiproliferative activity against BRCA2 deficient human PEO1 cells at 3.75 to 60 nM; type: functional, cell-based; details: dose 3.75-60 nM; method in brief: as §3
A549 [18] = assay: Induction of cell death in human A549 cells at 0.3 nM in presence of 2 uM MS023 by viacount reagent based analysis; type: functional
[19] = Antiproliferative activity against human PEO4 cells expressing BRCA2 mutant assessed as bliss energy score at 3.75 to 60 nM in presence of MS023; type: functional; details: dose 3.75-60 nM; method in brief: as §3
A549 [20] = assay: Induction of DNA damage in human A549 cells assessed as increase in stained cells at 50 nM for 7 days by gamma-H2AX analysis (reference value: 3.9%); type: functional; details: time 7 day; method in brief: as §1
A549 [21] = assay: Induction of cell death in human A549 cells assessed as bliss energy score at 0.3 nM in presence of GSK 591 by viacount reagent based analysis; type: functional
PEO1 [22] = assay: Antiproliferative activity against BRCA2 deficient human PEO1 cells at 3.75 to 60 nM in presence of MS023; type: functional, cell-based; details: dose 3.75-60 nM; method in brief: as §3
A549 [23] = assay: Induction of DNA damage in human A549 cells at 50 nM for 7 days by gamma-H2AX analysis; type: functional, cell-based; details: time 7.0 day; method in brief: as §1
A549 [24] = assay: Induction of DNA damage in human A549 cells assessed as increase in stained cells at 50 nM for 7 days in presence of MS023 by gamma-H2AX analysis (reference value: 3.9%); type: functional; details: time 7 day; method in brief: as §1
PEO4 [25] = assay: Antiproliferative activity against human PEO4 cells expressing BRCA2 mutant at 3.75 to 60 nM; type: functional, cell-based; details: dose 3.75-60 nM; method in brief: as §3
A549 [26] = assay: Induction of DNA damage in human A549 cells assessed as increase in stained cells at 1 nM for 7 days by gamma-H2AX analysis (reference value: 3.9%); type: functional; details: time 7 day
A549 [27] = assay: Induction of cell death in human A549 cells assessed as bliss energy score at 0.3 nM in presence of EPZ 15666 by viacount reagent based analysis; type: functional
PEO1 [28] = assay: Antiproliferative activity against BRCA2 deficient human PEO1 cells assessed as bliss energy score at 3.75 to 60 nM in presence of MS023; type: functional; details: dose 3.75-60 nM; method in brief: as §3
A549 [29] = assay: Induction of DNA damage in human A549 cells at 50 nM in presence of MS023 for 7 days by gamma-H2AX analysis; type: functional, cell-based; details: time 7.0 day; method in brief: as §1

## CC(C)Oc1ccc(-c2c[nH]cc2CN(C)CCN)cc1
A549 [1]
  Activity: 27.6%
HCC4006 [2]
  IC50: 0.47 µM
A549 [3]
  Activity: Active
SK-LU-1 [4]
  IC50: 41 µM
SK-LU-1 [5]
  IC50: 36.7 µM
A549 [6]
  Activity: 19.6%
A549 [7]
  IC50: 5.1 µM
A549 [8]
  Activity: 23%
A549 [9]
  IC50: 13.4 µM
HCC4006 [10]
  IC50: 0.56 µM

## Cc1ccc(S(=O)(=O)O)cc1.NC(=O)c1cccc2cn(-c3ccc([C@@H]4CCCNC4)cc3)nc12
A549 [11]
  viability at 10 µM: 54.2%
A549 [12]
  Activity: 11%

## COC1CCN(C(=O)c2cc(Cc3n[nH]c(=O)c4ccccc34)ccc2F)CC1 [AZD2461]
A549 [11]
  viability at 10 µM: 54.2%
A549 [12]
  Activity: 67%

## NC(=O)c1ccc(I)c([N+](=O)[O-])c1 [INIPARIB]
A549 [11]
  viability at 10 µM: 54.2%
A549 [12]
  Activity: 15%

## O=C(c1cc(Cc2n[nH]c(=O)c3ccccc23)ccc1F)N1CCN(C(=O)C2CC2)CC1 [OLAPARIB]
A549 [11]
  viability at 10 µM: 54.2%
A549 [12]
  Activity: 48%

## CN(C)CC(=O)Nc1ccc2[nH]c(=O)c3ccccc3c2c1.Cl [PJ34]
A549 [11]
  viability at 10 µM: 54.2%
A549 [12]
  Activity: 21%

## CN(C)Cc1ccc(S(=O)(=O)n2ccc(/C=C/C(=O)NO)c2)cc1 [RESMINOSTAT]
A549 [11]
  viability at 10 µM: 54.2%

## Oc1ccc(/C=C/c2cc(O)cc(O)c2)cc1 [RESVERATROL]
A549 [11]
  viability at 10 µM: 54.2%

## O=C(CCCCCCNC(=O)c1cnc(N(c2ccccc2)c2ccccc2)nc1)NO [RICOLINOSTAT]
A549 [11]
  viability at 10 µM: 54.2%

## Cc1nc(C(=O)NCC(=O)O)c(O)c2ccc(Oc3ccccc3)cc12 [ROXADUSTAT]
A549 [11]
  viability at 10 µM: 54.2%

## CNCc1ccc(-c2[nH]c3cc(F)cc4c3c2CCNC4=O)cc1 [RUCAPARIB]
A549 [11]
  viability at 10 µM: 54.2%
A549 [12]
  Activity: 24%

## N#CC[C@H](C1CCCC1)n1cc(-c2ncnc3[nH]ccc23)cn1 [RUXOLITINIB]
A549 [11]
  viability at 10 µM: 54.2%

## CN1CCC(CNc2ccc3ncc(-c4cccc(OC(F)(F)F)c4)n3n2)CC1 [SGI-1776]
A549 [11]
  viability at 10 µM: 54.2%

## CC(NC(=O)c1ccccc1/N=C/c1c(O)ccc2ccccc12)c1ccccc1 (stereo not given) [SIRTINOL]
A549 [11]
  viability at 10 µM: 54.2%

## O=C(Nc1cccc(Cl)c1)Nc1ncc(CCNc2ncnc3ccsc23)s1 [SNS-314 MESYLATE]
A549 [11]
  viability at 10 µM: 54.2%

## O=C(O)CCCc1ccccc1 [SODIUM PHENYLBUTYRATE]
A549 [11]
  viability at 10 µM: 54.2%

## CC(=O)Nc1ccc(C(=O)Nc2ccccc2N)cc1 [TACEDINALINE]
A549 [11]
  viability at 10 µM: 54.2%

## CCS(=O)(=O)c1cccc(-c2cc(C(=O)NC3CCN(C)CC3)c(C)c3[nH]c4ncc(C)cc4c23)c1 [TAK-901]
A549 [11]
  viability at 10 µM: 54.2%

## Cn1ncnc1[C@H]1c2n[nH]c(=O)c3cc(F)cc(c23)N[C@@H]1c1ccc(F)cc1 [TALAZOPARIB]
A549 [13]
  Activity: 50%
A549 [14]
  Activity: >80%
A549 [15]
  Activity: 50%
PEO4 [16]
  Activity: Active
PEO1 [17]
  Activity: Active
A549 [18]
  Activity: Active
[19]
  Activity: 21.64
A549 [20]
  Activity: 40.4%
A549 [21]
  Activity: 19.892
PEO1 [22]
  Activity: Active
A549 [23]
  Activity: Active
A549 [24]
  Activity: 69.5%
PEO4 [25]
  Activity: inactive
A549 [26]
  Activity: 24.8%
A549 [27]
  Activity: 13.506
PEO1 [28]
  Activity: 17.98
A549 [29]
  Activity: Active

## O=C(O)C(O)C(O)C(=O)O (stereo not given) [TARTARIC ACID]
A549 [11]
  viability at 10 µM: 54.2%

## C[C@@H]1CCN(C(=O)CC#N)C[C@@H]1N(C)c1ncnc2[nH]ccc12 [TOFACITINIB]
A549 [11]
  viability at 10 µM: 54.2%

## N[C@@H]1C[C@H]1c1ccccc1 [TRANYLCYPROMINE HYDROCHLORIDE]
A549 [11]
  viability at 10 µM: 54.2%

## CC(/C=C/C(=O)NO)=C\[C@@H](C)C(=O)c1ccc(N(C)C)cc1 [TRICHOSTATIN]
A549 [11]
  viability at 10 µM: 54.2%

## CCCC(CCC)C(=O)O [VALPROIC ACID]
A549 [11]
  viability at 10 µM: 54.2%

## C[C@]1(c2nc3c(C(N)=O)cccc3[nH]2)CCCN1 [VELIPARIB]
A549 [11]
  viability at 10 µM: 54.2%
A549 [12]
  Activity: 98%

## O=C(CCCCCCC(=O)Nc1ccccc1)NO [VORINOSTAT]
A549 [11]
  viability at 10 µM: 54.2%

## C[C@H](NC(=O)/C(C#N)=C/c1cccc(Br)n1)c1ccccc1 [WP 1066]
A549 [11]
  viability at 10 µM: 54.2%

## O=c1ncccn1[C@@H]1O[C@H](CO)[C@@H](O)[C@H]1O [ZEBULARINE]
A549 [11]
  viability at 10 µM: 54.2%
